The results in this text go back to ChEMBL document CHEMBL1154129, “Cytotoxic polyketides from a marine-derived fungus Aspergillus glaucus” (J Nat Prod, 2008).

Calls of active or inactive are those of the source. The rule behind the calls is not given here.

What all share (assay type): functional, cell-based
For assay [1], the system named is A549. The assay can be described thus: Cytotoxicity against human A549 cells after 24 hrs by SRB assay. To be noted: A549, 24 h. In short, it runs like this:
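A-549 cells plated at 2 × 10^5 cells/mL, then compounds added in MeOH (2 µL per well) at several concentrations for 24 h. Cells fixed with 12% trichloroacetic acid, stained with 0.4% SRB, absorbance read at 515 nm. IC50 taken from the linear portion of log dose–response curves.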
A general note: In SRB staining, fixed cells bind dye roughly in proportion to their protein.

In assay [2] the test system is HL-60. The assay can be described thus: Cytotoxicity against human HL60 cells after 72 hrs by MTT assay. To be noted: HL-60, 72 h. In short, it runs like this: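 HL60 grown in RPMI-1640 with 10% FBS at 37 °C, 5% CO2. Seeded at 5 × 10^4 cells/mL, allowed 24 h, then given compounds in MeOH (2 µL per well) at several concentrations for 72 h. MTT (5 mg/mL stock) added for 4 h, formazan dissolved in DMSO, absorbance read at 540 nm. IC50 taken from the linear portion of log dose–response curves.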
(In general: Tetrazolium assays rely on reduction of a dye to a coloured formazan, in cell work by metabolically active cells.)

For assay [3], the system named is HL-60. The assay can be described thus: Cytotoxicity against human HL60 cells at 100 uM after 72 hrs by MTT assay.
Assay [4] has as its system A549. The assay can be described thus: Cytotoxicity against human A549 cells at 100 uM after 24 hrs by SRB assay.

Take `COc1cc(O)c2c(c1)[C@@H]([C@H]1c3cc(C)cc(O)c3C(=O)c3c(O)cc(O)cc31)c1cc(C)cc(O)c1C2=O` (relative stereo): the IC50 (commonly the concentration that inhibits the measured activity by half) in the assay with A549 [1] was 9.2 µM; in the assay on HL-60 [2], 7.8 µM.

With `COc1cc(O)c2c(c1)[C@H]([C@H]1c3cc(C)cc(O)c3C(=O)c3c(O)cc(O)cc31)c1cc(C)cc(O)c1C2=O` (relative stereo), the figures for the IC50 with A549 [1] and in the assay with HL-60 [2] were 14.2 µM and 44 µM, respectively.

Turning to `COc1cc(O[C@H]2O[C@H](CO)[C@@H](O)[C@H]2O)cc2cc(C)cc(O)c12`, the result in the assay on HL-60 [3] and in the assay with A549 [4] was inactive.

Regarding `COc1cc(O)cc2cc3c(c(O)c12)C(=O)C[C@@H](C)[C@@H]3O`, the outcome in the assay on HL-60 [3] and with A549 [4] was inactive.

As for `COc1cc(O)cc2c1C(=O)c1c(O)cc(C)c3oc(=O)c(C(=O)c4c(C)cc(O)cc4O)c-2c13` [ASPERGIOLIDE B], the concentration for half-maximal inhibition (IC50) in the assay with A549 [1] worked out at 0.24 µM; with HL-60 [2], 0.51 µM.

Regarding `COc1cc(O)cc2c1C(=O)c1c(cc(C)c(C(=O)OC[C@H](O)CO)c1O)C2=O`, the result with HL-60 [3] and in the assay with A549 [4] was inactive.

Consider `COc1cc(O[C@H]2O[C@H](CO)[C@@H](O)[C@H]2O)cc2cccc(O)c12`, for which the outcome in the assay with HL-60 [3] and in the assay on A549 [4] was inactive.

In the case of `COc1cc(O[C@H]2O[C@H](CO)[C@@H](O)[C@H]2O)cc2cc(C)c(C(C)=O)c(O)c12`, the outcome with HL-60 [3] and in the assay with A549 [4] was inactive.
